ChEMBL document CHEMBL3407422, “2-(2-oxo-morpholin-3-yl)-acetamide derivatives as broad-spectrum antifungal agents” (J Med Chem, 2015)
In brackets after ≈: the same amount, converted by molar mass.

Experiments:
Candida albicans = test: Antifungal activity against Candida albicans SC5314 after 24 hrs; format: functional
Outline: (§1)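 Overnight YPD cultures diluted in PBS (1/200 for C. albicans, 1/400 for C. glabrata). Cells treated with compound, or 2.5% DMSO as solvent control, for 24 h at 37 °C. CFUs then counted; MFC is the concentration giving 99% killing of the inoculum.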

[1] = Half life in human plasma; format: ADME, cell-free
Nakaseomyces glabratus = test: Antifungal activity against Candida glabrata BG2 after 24 hrs; format: functional; outline: as §1
Aspergillus fumigatus = test: Antifungal activity against Aspergillus fumigatus CBS 117202 after 24 hrs by two-fold dilution method; format: functional; conditions: CBS 117202, 24 h
Outline: (§2)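 Spores at 2×10^4 spores/mL in potato dextrose broth, incubated with a 2-fold compound dilution series for 24 h at 25 °C. Growth read by microspectrophotometry of the liquid cultures. MIC taken as the lowest concentration inhibiting fungal growth.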

[2] = Cytotoxicity against human MRC5 SV2 cells after 72 hrs by fluorescence assay; format: cell-based
Outline: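 MRC-5 SV2 cells (10^4/well) grown in MEM with L-glutamine, NaHCO3 and 5% FCS. Incubated with compound 72 h at 37 °C, 5% CO2, then resazurin added for 24 h. Fluorescence read at ex 530, em 590 nm.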

Sporothrix schenckii = test: Fungicidal activity against Sporothrix schenckii B62482; format: functional, organism-based
Outline: (§3)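 Inoculum of 10^3 CFU in RPMI-MOPS added to prediluted compound, highest concentration 64 µM. Growth read by resazurin fluorescence (ex 550, em 590 nm). IC50 is 50% growth inhibition versus untreated controls. Three independent replicates.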

Aspergillus flavus = test: Antifungal activity against Aspergillus flavus CBS111.45 after 24 hrs by two-fold dilution method; format: functional; conditions: CBS111.45, 24 h; outline: as §2
Microsporum canis = test: Fungicidal activity against Microsporum canis B68128; format: functional; outline: as §3
Trichophyton rubrum = test: Fungicidal activity against Trichophyton rubrum B68183; format: functional, organism-based; outline: as §3
[3] = test system: Trichophyton mentagrophytes; test: Fungicidal activity against Trichophyton mentagrophytes B70554; format: functional, organism-based; outline: as §3

CCN1C[C@@H](c2ccccc2)OC(=O)C1CC(=O)Nc1ccc(C(C)C)cc1 (stereo not given in full) gave an MFC99 (Candida albicans) of 12.5 µg/mL (≈ 32.9 µM) and a half-life [1] of 31 min.
CCN1CC(C)(C)OC(=O)C1CC(=O)NCc1cccc(C)c1 (stereo not given) showed an MFC99 (Candida albicans) of 12.5 µg/mL (≈ 39.3 µM).
In the case of CCN1C(CC(=O)Nc2ccc(C(C)C)cc2)C(=O)OC(C)(C)C1(C)C (stereo not given), the MFC99 (Candida albicans) is reported as greater than 25 µg/mL.
In the case of CCN1CC(C)(C)OC(=O)C1CC(=O)Nc1ccc2c(ccn2C)c1 (stereo not given), the MFC99 (Nakaseomyces glabratus) is reported as 50 µg/mL (≈ 146 µM), the MIC (Aspergillus fumigatus) is reported as 3.1 µg/mL (≈ 9.03 µM) and the CC50 at 72 h [2] is reported as greater than 20 µg/mL. For the same compound, the IC50 (Sporothrix schenckii) was 10 µg/mL (≈ 29.1 µM), the MFC99 (Candida albicans) was 12.5 µg/mL (≈ 36.4 µM) and the MIC (Aspergillus flavus) was 25 µg/mL (≈ 72.8 µM). It also gave an IC50 (Microsporum canis) of 6.2 µg/mL (≈ 18.1 µM), an IC50 (Trichophyton rubrum) of 11 µg/mL (≈ 32 µM) and an IC50 [3] of 11 µg/mL (≈ 32 µM).
For CCN1CC(C)(C)OC(=O)C1C(C)(C)C(=O)Nc1ccc(C(C)C)cc1 (stereo not given), the MFC99 (Candida albicans) was greater than 50 µg/mL.
For CCN1CC(C)(C)OC(=O)C1CC(=O)NCCc1ccccc1 (stereo not given), the MFC99 (Candida albicans) was 25 µg/mL (≈ 78.5 µM).
For CCNC(=O)CC1C(=O)OC(C)(C)CN1CC (stereo not given), the MFC99 (Candida albicans) was 50 µg/mL (≈ 206 µM).
With CCN1CC(C)(C)OC(=O)C1CC(=O)NCc1ccccc1Cl (stereo not given) the MFC99 (Candida albicans) was 25 µg/mL (≈ 73.8 µM).
With CCN1CC(C)(C)OC(=O)C1CC(=O)Nc1ccncn1 (stereo not given) the MFC99 (Candida albicans) was greater than 50 µg/mL.
For CCN1CC(C)(C)OC(=O)C1CC(=O)NCc1cccc(Cl)c1 (stereo not given), the MFC99 (Candida albicans) was 6.25 µg/mL (≈ 18.4 µM).
With CCN1CC(C)(C)OC(=O)C1CC(=O)N(C)c1ccccc1 (stereo not given) the MFC99 (Candida albicans) was greater than 50 µg/mL.
Compound CCN1CCOCC1CC(=O)Nc1ccc(C(C)C)cc1 (stereo not given) has an MFC99 (Candida albicans) greater than 50 µg/mL.
Work on CC(C)c1ccc(NC(=O)CC2C(=O)OC(C)(C)CN2CC(F)(F)F)cc1 (stereo not given) yielded an MFC99 (Candida albicans) greater than 25 µg/mL.
CC(C)c1ccc(NC(=O)CC2C(=O)OC(C)(C)CN2C2CC2)cc1 (stereo not given) gave an MFC99 (Candida albicans) greater than 25 µg/mL.
With CCN1CC(C)(C)OC(=O)C1CC(=O)NCC1CCCCC1 (stereo not given) the MFC99 (Candida albicans) was 25 µg/mL (≈ 80.5 µM).
CC(C)c1ccc(NC(=O)CC2C(=O)OC(C)(C)CN2C)cc1 (stereo not given) showed an MFC99 (Candida albicans) greater than 25 µg/mL.
CCN1CC(C)(C)OC(=O)C1CC(=O)NCc1cccc(OC)c1 (stereo not given) gave an MFC99 (Candida albicans) of 25 µg/mL (≈ 74.8 µM).
Work on CC(C)c1ccc(NC(=O)CC2C(=O)OC(C)(C)CN2C2CCCC2)cc1 (stereo not given) yielded an MFC99 (Candida albicans) greater than 25 µg/mL.
CCN1CC(C)(C)OC(=O)C1CC(=O)NCc1ccc(Cl)cc1 (stereo not given) showed an MFC99 (Nakaseomyces glabratus) of 12.5 µg/mL (≈ 36.9 µM), an MIC (Aspergillus fumigatus) of 6.2 µg/mL (≈ 18.3 µM) and a CC50 at 72 h [2] greater than 20 µg/mL. The IC50 (Sporothrix schenckii) was 2.2 µg/mL (≈ 6.49 µM), the MFC99 (Candida albicans) was 12.5 µg/mL (≈ 36.9 µM) and the MIC (Aspergillus flavus) was 25 µg/mL (≈ 73.8 µM). For the same compound, the IC50 (Microsporum canis) was 2 µg/mL (≈ 5.9 µM), the IC50 (Trichophyton rubrum) was 2 µg/mL (≈ 5.9 µM) and the IC50 [3] was 2.7 µg/mL (≈ 7.97 µM).
CCN1CC(C)(C)OC(=O)C1CC(=O)Nc1ccncc1 (stereo not given) showed an MFC99 (Candida albicans) greater than 50 µg/mL.
Work on CCN(CC)C(=O)CC1C(=O)OC(C)(C)CN1CC (stereo not given) yielded an MFC99 (Candida albicans) greater than 50 µg/mL.
In the case of CC(=O)N1CC(C)(C)OC(=O)C1CC(=O)Nc1ccc(C(C)C)cc1 (stereo not given), the MFC99 (Candida albicans) is reported as greater than 25 µg/mL.
Work on CCCNC(=O)CC1C(=O)OC(C)(C)CN1CC (stereo not given) yielded an MFC99 (Candida albicans) of 25 µg/mL (≈ 97.5 µM).
In the case of CC(C)c1ccc(NC(=O)CC2C(=O)OC(C)(C)CN2S(C)(=O)=O)cc1 (stereo not given), the MFC99 (Candida albicans) is reported as greater than 25 µg/mL.
Compound CCN1CC(C)(C)OC(=O)C1CC(=O)Nc1ccc2scnc2c1 (stereo not given) has an MFC99 (Candida albicans) greater than 50 µg/mL.
For CN(C/C=C/C#CC(C)(C)C)Cc1cccc2ccccc12 [TERBINAFINE], the IC50 (Trichophyton rubrum) was 0.02 µg/mL (≈ 0.0686 µM) and the IC50 [3] was 0.02 µg/mL (≈ 0.0686 µM).
CCN1CC(C)(C)OC(=O)C1CC(=O)NC1CCCC1 (stereo not given) gave an MFC99 (Candida albicans) of 50 µg/mL (≈ 177 µM).
